Screens from PubChem.
Rev-RRE block: HIV-1 Rev-RRE binding inhibitors, primary screen, biochemical, FRET, protein-RNA interaction | 97,000 tested, 0.79% active | AID 704, 2007 | inhibition, % at 8 µM | Rev peptide-RRE RNA binding | P05866;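 active = inhibition above the screen-wide mean plus 3 SD, cut at about 35% in these data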
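Assay system: Labelled RRE RNA duplex and labelled Rev peptide | Times: 5 min preincubation and 15 min binding, 25 °C | Detection: FRET, ex 480 nm, em 540 and 671 nm | Evaluation: % inhibition of FRET ratio versus controls | Benchmarks: DMSO wells as 0% and neomycin B wells as 100% inhibition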
CD11b adhes enh: enhancers of CD11b/CD18 adhesion to fibrinogen, primary screen, K562 cells, luminescence; Integrin beta-2 (Homo sapiens) + Integrin alpha-M (Homo sapiens), P05107+P11215; ATPlite luminescence; activation, % at 10 µM; 93,000 tested, 0.07% active;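 active = 10 µM primary screen giving 50% or more activity, confirmed by 40% or more on retest at that dose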
CD11b adhes inh: inhibitors of CD11b/CD18 adhesion to fibrinogen, primary screen, K562 cells, luminescence. AID 1497, 2009. Integrin beta-2 (Homo sapiens) + Integrin alpha-M (Homo sapiens), P05107+P11215. inhibition, % at 10 µM. ATPlite luminescence; Mn2+ added to activate the integrin. 93,000 tested, 0.54% active;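 active = primary inhibition of 50% or more at 10 µM, then 40% or more on retest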
Smad3 inh: Smad3/FoxH1 peptide binding inhibitors, primary screen, biochemical, TR-FRET | Mothers against decapentaplegic homolog 3 (Homo sapiens), P84022 | TR-FRET Smad3/Dy647-FoxH1 peptide binding, europium anti-His | inhibition, % at 25 µM | 88,000 tested, 0.29% active;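 active = compounds that reduce the energy-transfer binding signal between the protein and its labelled peptide by more than half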
Phagocytosis inh: inhibitors of macrophage phagocytosis, primary screen, imaging, J774A.1 cells, IgG beads. J774A.1 macrophage IgG-bead phagocytosis. inhibition, % at 5 µM. 110,000 tested, 0.07% active;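 active = inhibition above the mean of the plate negative controls plus 5 SD, cut at about 13% in these data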;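 note: phagocytic index as fraction of beads internalized from green versus red external bead signal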
EphB4 antag: EphB4-ephrin-B2 interaction antagonists, primary screen, biochemical, TNYL-RAW peptide probe, fluorescence polarization. inhibition, % at 7 µM. EphB4 LBD / TNYL-RAW-Alexa532 peptide. AID 720, 2007. 97,000 tested, 0.15% active. Ephrin type-B receptor 4 (Homo sapiens), P54760;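 active = inhibition above the screen-wide mean inhibition plus 3 SD, cut at about 15% in these data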
Target sequence (P54760 whole entry, looked up, the tested form may be a part): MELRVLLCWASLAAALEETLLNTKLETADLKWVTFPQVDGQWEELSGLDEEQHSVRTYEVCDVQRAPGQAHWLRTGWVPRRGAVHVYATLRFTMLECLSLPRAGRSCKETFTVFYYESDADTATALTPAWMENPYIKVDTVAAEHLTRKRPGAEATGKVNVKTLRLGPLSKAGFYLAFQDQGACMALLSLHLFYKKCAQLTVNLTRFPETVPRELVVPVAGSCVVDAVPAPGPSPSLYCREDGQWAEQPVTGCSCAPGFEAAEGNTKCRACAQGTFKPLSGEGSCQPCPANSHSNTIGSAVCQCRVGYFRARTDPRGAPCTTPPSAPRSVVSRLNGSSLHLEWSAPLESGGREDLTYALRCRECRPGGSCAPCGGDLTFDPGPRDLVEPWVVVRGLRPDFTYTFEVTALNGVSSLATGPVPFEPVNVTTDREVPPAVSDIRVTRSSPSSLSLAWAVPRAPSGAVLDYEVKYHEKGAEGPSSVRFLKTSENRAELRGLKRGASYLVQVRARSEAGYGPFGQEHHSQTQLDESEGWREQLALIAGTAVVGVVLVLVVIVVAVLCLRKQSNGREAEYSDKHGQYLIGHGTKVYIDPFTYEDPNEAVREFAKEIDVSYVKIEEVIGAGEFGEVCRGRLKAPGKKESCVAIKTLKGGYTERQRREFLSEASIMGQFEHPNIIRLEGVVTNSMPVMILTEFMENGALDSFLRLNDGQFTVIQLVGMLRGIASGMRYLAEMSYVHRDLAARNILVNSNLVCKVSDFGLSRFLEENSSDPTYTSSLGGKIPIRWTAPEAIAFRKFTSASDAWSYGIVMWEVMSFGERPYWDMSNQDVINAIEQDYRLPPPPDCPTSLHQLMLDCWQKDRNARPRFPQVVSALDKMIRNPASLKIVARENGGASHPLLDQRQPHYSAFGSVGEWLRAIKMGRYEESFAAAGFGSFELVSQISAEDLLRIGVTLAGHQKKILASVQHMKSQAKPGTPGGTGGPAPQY
A number is an active result; ! = not confirmed by another sample; [ ] = another dose, or the depositor's remark. This is a sample that favours compounds with a hit; in the whole collection about 1.3% have one here.

Results for N#CC(c1nc2ccccc2nc1N1CCCC1)S(=O)(=O)c1ccccc1 (centres undefined) ?
Rev-RRE block: 82[fluorescence artefact?]; Smad3 inh: inactive; EphB4 antag: inactive

How did C[C@@]12C[C@H](O)[C@@H]3[C@H](CCC4=CC(=O)CC[C@]43C)[C@H]1CC[C@H]2c1csc(N)n1 do in these assays?
Smad3 inh: inactive

Results for Cc1ccc(CCN2CC(C(=O)NCCCN3CCCCCC3)CC2=O)cc1 (centres undefined) ?
Rev-RRE block: inactive; CD11b adhes enh: inactive; CD11b adhes inh: inactive; Smad3 inh: 66; Phagocytosis inh: inactive; EphB4 antag: inactive

Results for COc1ccc2cc(C(c3nnnn3Cc3ccc(F)cc3)N3CCCCCC3)c(=O)[nH]c2c1 (centres undefined) ?
Rev-RRE block: inactive; CD11b adhes enh: inactive; CD11b adhes inh: inactive; Smad3 inh: inactive; Phagocytosis inh: inactive; EphB4 antag: inactive

What do the screens show for `CCCCCCc1cc2cc(C(=O)Nc3ccc(OC)cc3)c(=O)oc2cc1O`?
Phagocytosis inh: inactive

How did Cn1c(=O)c(NCCc2ccccc2)c2c3c(cccc31)C(=O)c1ccccc1-2 do in these assays?
Rev-RRE block: 140[fluorescence artefact?]; CD11b adhes enh: inactive; CD11b adhes inh: inactive; Smad3 inh: inactive; Phagocytosis inh: inactive; EphB4 antag: 119[fluorescence artefact?]

How did CCOc1ccc(C(=O)Nc2ccc(NC(=O)c3ccco3)c(Cl)c2)cc1Cl do in these assays?
Rev-RRE block: inactive; CD11b adhes enh: inactive; CD11b adhes inh: inactive; Smad3 inh: inactive; Phagocytosis inh: inactive; EphB4 antag: inactive

Results for O=C(O)c1[nH]c2c([N+](=O)[O-])cc([N+](=O)[O-])cc2c1C(=O)O ?
Smad3 inh: inactive

Results for Cc1ccc(-c2noc(CCCOc3ccc(Cl)cc3Cl)n2)cc1 ?
Rev-RRE block: inactive; CD11b adhes enh: inactive; CD11b adhes inh: inactive; Smad3 inh: inactive; Phagocytosis inh: inactive; EphB4 antag: inactive

How did Clc1ccc2c(c1)N(CCCN1CCCC13CCCCC3)c1ccccc1S2 do in these assays?
Smad3 inh: inactive

How did COc1ccc2ccccc2c1C(O)c1nccn1C (centres undefined) do in these assays?
Rev-RRE block: 135[fluorescence artefact?]; CD11b adhes enh: inactive; CD11b adhes inh: inactive; Smad3 inh: inactive; Phagocytosis inh: inactive; EphB4 antag: inactive

Results for Cc1ccc2nc(-c3cccc(N)c3)oc2c1 ?
Rev-RRE block: inactive; CD11b adhes enh: inactive; CD11b adhes inh: 59; Smad3 inh: inactive; Phagocytosis inh: inactive; EphB4 antag: inactive

How did Cc1ccc(Oc2ccc(-c3nnc(-c4ccccc4)o3)cc2[N+](=O)[O-])cc1C do in these assays?
Phagocytosis inh: inactive

What do the screens show for `CN(CC(=O)N1CCCC1)S(=O)(=O)c1cc(Cl)ccc1Cl`?
Rev-RRE block: inactive; CD11b adhes enh: inactive; CD11b adhes inh: inactive; Smad3 inh: inactive; Phagocytosis inh: 25[artifact]; EphB4 antag: inactive

What do the screens show for `CCNC1=C(Cl)C(=O)c2ccccc2C1=O`?
Rev-RRE block: inactive; CD11b adhes enh: inactive; CD11b adhes inh: inactive; Smad3 inh: inactive; Phagocytosis inh: inactive; EphB4 antag: inactive

How did O=C1c2oc3ccc(Br)cc3c(=O)c2C(c2cccnc2)N1Cc1ccco1 (centres undefined) do in these assays?
CD11b adhes enh: inactive; CD11b adhes inh: inactive; Smad3 inh: inactive; Phagocytosis inh: inactive

Results for O=C1C2=C(Nc3cc([N+](=O)[O-])ccc3N2)O[C@@H]1c1c[nH]c2ccc(COc3ccccc3)cc12 ?
Smad3 inh: inactive

What do the screens show for `Nc1cc(C(F)(F)F)cc2c1SCC(=O)N2`?
Phagocytosis inh: inactive

Results for O=C(O)CNCCc1ccccc1 ?
Smad3 inh: inactive

Results for COC(=O)c1c(NS(=O)(=O)c2ccc3ccccc3c2)sc2c1CCCC2 ?
Rev-RRE block: inactive; CD11b adhes enh: inactive; CD11b adhes inh: 52; Smad3 inh: inactive; Phagocytosis inh: inactive; EphB4 antag: inactive

What do the screens show for `CN1CCN(CCCN2c3ccccc3Sc3ccc(C(F)(F)F)cc32)CC1`?
Smad3 inh: 70!

Results for CCCC1=NN2C(=N)/C(=C\c3cc(C)n(-c4cccc(C)c4)c3C)C(=O)N=C2S1 ?
Phagocytosis inh: inactive

What do the screens show for `Cn1c(Sc2ccc(-c3cccnc3)n2C)ccc1-c1cccnc1`?
Smad3 inh: inactive

What do the screens show for `COC(=O)COc1ccc2c(-c3ccc(OC)cc3)cc(=O)oc2c1`?
Rev-RRE block: inactive; CD11b adhes enh: inactive; CD11b adhes inh: inactive; Smad3 inh: inactive; Phagocytosis inh: inactive; EphB4 antag: inactive

What do the screens show for `Fc1ccc(NC(=S)Nc2ccc(F)c(Cl)c2)cc1Cl`?
Rev-RRE block: inactive; CD11b adhes enh: inactive; CD11b adhes inh: 92; Phagocytosis inh: inactive; EphB4 antag: inactive

Results for Cc1cccc(NC(=S)NNc2ncc(C(F)(F)F)cc2Cl)c1 ?
Phagocytosis inh: inactive

What do the screens show for `CCOC(=O)c1ccc(NC2=CC(=O)C(=O)c3ccccc32)cc1`?
Rev-RRE block: inactive; CD11b adhes enh: inactive; CD11b adhes inh: inactive; Smad3 inh: 78; Phagocytosis inh: inactive; EphB4 antag: inactive

How did COc1ccc2[nH]c(=O)c(CN(C3CCCCC3)C(c3nnnn3Cc3ccco3)C(C)C)cc2c1 (centres undefined) do in these assays?
Rev-RRE block: 43; CD11b adhes enh: inactive; CD11b adhes inh: inactive; Smad3 inh: inactive; Phagocytosis inh: inactive; EphB4 antag: inactive

How did Cc1cc(C2=NNC(=NC3CC3)SC2)c(C)n1-c1ccccc1 do in these assays?
CD11b adhes enh: inactive; CD11b adhes inh: 98; Phagocytosis inh: inactive

How did CN(C)c1ccc(/C=C/c2nc3ccccc3s2)cc1 do in these assays?
Rev-RRE block: 106[fluorescence artefact?]; CD11b adhes enh: inactive; CD11b adhes inh: inactive; Phagocytosis inh: inactive; EphB4 antag: inactive

How did O=C(NCc1cccnc1)C1CCCN(Cc2cnn(-c3ccccc3)c2-n2cccc2)C1 (centres undefined) do in these assays?
Rev-RRE block: inactive; CD11b adhes enh: inactive; CD11b adhes inh: inactive; Smad3 inh: inactive; Phagocytosis inh: inactive; EphB4 antag: inactive

Results for Cc1cc(/C=C2/SC(=S)N(c3cccc(C(F)(F)F)c3)C2=O)c(C)n1-c1cccnc1 ?
Rev-RRE block: 44; EphB4 antag: inactive

How did C=C(C)COc1ccc2c(c1)CC[C@@H]1[C@H]3C/C(=N/O)C(=O)[C@]3(C)CC[C@@H]21 do in these assays?
Smad3 inh: inactive

How did Cn1c(C[C@@H](O)c2nc3ccccc3n2C)nc2ccccc21 do in these assays?
Smad3 inh: inactive

Results for Nc1c(C(=O)Nc2ccc(F)cc2)sc2nc(-c3ccco3)ccc12 ?
Rev-RRE block: 46; CD11b adhes enh: inactive; CD11b adhes inh: inactive; Smad3 inh: inactive; Phagocytosis inh: inactive; EphB4 antag: inactive

What do the screens show for `O=C(O)/C(Cc1ccc([N+](=O)[O-])cc1)=N\O`?
Smad3 inh: inactive

What do the screens show for `CCOC(=O)c1ccc(CNC(=O)c2cc3cccc(OC)c3oc2=O)o1`?
Smad3 inh: inactive
